Assay [1] deals with T1, Serine/threonine-protein kinase Nek2 (Homo sapiens, UniProt P51955).
T1 sequence (P51955 whole entry): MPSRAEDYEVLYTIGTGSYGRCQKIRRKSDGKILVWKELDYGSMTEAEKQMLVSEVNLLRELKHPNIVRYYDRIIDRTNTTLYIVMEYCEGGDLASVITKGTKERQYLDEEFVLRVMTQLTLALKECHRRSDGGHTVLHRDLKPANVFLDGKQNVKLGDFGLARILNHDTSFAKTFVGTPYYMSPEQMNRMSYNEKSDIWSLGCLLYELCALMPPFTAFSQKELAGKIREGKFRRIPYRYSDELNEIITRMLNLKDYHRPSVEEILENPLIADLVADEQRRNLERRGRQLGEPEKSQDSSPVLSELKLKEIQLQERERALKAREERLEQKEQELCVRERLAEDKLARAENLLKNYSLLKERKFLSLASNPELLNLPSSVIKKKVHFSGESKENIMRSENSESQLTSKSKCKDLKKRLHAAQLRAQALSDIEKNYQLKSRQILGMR
Put plainly: Inhibition of human recombinant Nek2 in presence of 50 uM ATP by ADP-Glo kinase assay. The method in brief: (§1)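 Kinase activity was measured at 50 μM ATP using recombinant enzyme. A concentration-response curve was generated for each kinase, and IC50 was obtained by fitting the data.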
In general terms: ADP-Glo turns the ADP formed in a reaction into a luminescent signal.

In assay [2] the test system is A549. Kind of assay: Antimigratory activity against human A549 cells at 50 to 100 uM by wound healing assay. It is filed as functional, cell-based. The note with it: dose 50-100 µM. The procedure, abridged: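 A549 monolayers were scratched and treated. Migration was judged by imaging wound boundaries at the initial scratch (t = 0) and at 24 hr post-treatment, compared with vehicle control.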

Assay [3] concerns A549. Put plainly: Inhibition of Akt phosphorylation at S473 residue in human A549 cells by Western blotting analysis. It is filed as cell-based. Particulars: dose 5-20 µM. The procedure, abridged: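 A549 cells were treated for 24 h across several concentrations. Ser-473 phospho-Akt was detected by Western blot with GAPDH as the loading control. DMSO served as vehicle control and a reference Nek2 inhibitor as positive control.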
(Immunoblotting shows a protein as a band on a membrane.)

In another assay the test system is MDA-MB-231. Put plainly: Cytotoxicity against human MDA-MB-231 cells assessed as inhibition of cell growth by MTT assay. It is filed as functional, cell-based. The method in brief: (§2)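 Cell viability read by MTT assay across a range of concentrations. EC50 taken from the dose-response curve. See Supporting Information, Section III, for details not given here.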

In assay [4] the target is Serine/threonine-protein kinase PLK1 (Homo sapiens, UniProt P53350). Kind of assay: Inhibition of Plk1 (unknown origin). The method in brief:
as §1

Assay [5] has as its target T1, Serine/threonine-protein kinase Nek2. Put plainly: Inhibition of human recombinant Nek2 in presence of 150 uM ATP by ADP-Glo kinase assay. The procedure, abridged:
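Recombinant human Nek2 kinase activity assay run with ATP raised threefold, from the standard 50 μM to 150 μM. Inhibitor tested over a concentration series, and IC50 obtained by fitting the concentration-response curve.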

A further assay concerns the target T2, Aurora kinase A (Homo sapiens, UniProt O14965).
T2 sequence (O14965 whole entry): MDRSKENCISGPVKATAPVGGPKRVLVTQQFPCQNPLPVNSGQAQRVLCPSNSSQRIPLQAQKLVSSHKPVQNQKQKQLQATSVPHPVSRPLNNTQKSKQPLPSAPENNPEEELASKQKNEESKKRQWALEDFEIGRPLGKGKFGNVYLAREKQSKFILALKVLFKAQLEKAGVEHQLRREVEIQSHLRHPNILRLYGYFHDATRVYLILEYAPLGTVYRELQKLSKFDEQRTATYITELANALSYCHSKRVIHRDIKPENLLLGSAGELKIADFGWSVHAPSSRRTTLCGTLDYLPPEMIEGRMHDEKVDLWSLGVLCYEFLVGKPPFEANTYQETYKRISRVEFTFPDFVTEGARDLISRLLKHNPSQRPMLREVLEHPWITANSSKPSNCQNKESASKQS
Put plainly: Inhibition of Aurora A (unknown origin). The procedure, abridged: as §1

The target of assay [6] is Serine/threonine-protein kinase Nek7 (Homo sapiens, UniProt Q8TDX7). Kind of assay: Inhibition of Nek7 (unknown origin). The method in brief: as §1
Serine/threonine-protein kinase Nek7, sequence (Q8TDX7 whole entry): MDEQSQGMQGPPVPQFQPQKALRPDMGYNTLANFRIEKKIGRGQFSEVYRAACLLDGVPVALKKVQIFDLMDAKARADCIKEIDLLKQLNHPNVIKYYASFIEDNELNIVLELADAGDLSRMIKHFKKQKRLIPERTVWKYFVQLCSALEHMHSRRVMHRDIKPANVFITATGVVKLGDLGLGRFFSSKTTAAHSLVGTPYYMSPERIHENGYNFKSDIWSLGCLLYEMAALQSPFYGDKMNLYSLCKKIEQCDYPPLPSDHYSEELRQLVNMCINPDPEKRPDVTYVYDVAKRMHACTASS
In assay [7] the test system is A549. Kind of assay: Cytotoxicity against human A549 cells assessed as inhibition of cell growth by MTT assay. It is filed as functional, cell-based. The procedure, abridged: as §2
Background: Tetrazolium assays rely on reduction of a dye to a coloured formazan, in cell work by metabolically active cells.

For assay [8], the target named is Cyclin-dependent kinase 1 (Homo sapiens, UniProt P06493). Kind of assay: Inhibition of CDK1 (unknown origin). The procedure, abridged: as §1
Cyclin-dependent kinase 1, sequence (P06493 whole entry): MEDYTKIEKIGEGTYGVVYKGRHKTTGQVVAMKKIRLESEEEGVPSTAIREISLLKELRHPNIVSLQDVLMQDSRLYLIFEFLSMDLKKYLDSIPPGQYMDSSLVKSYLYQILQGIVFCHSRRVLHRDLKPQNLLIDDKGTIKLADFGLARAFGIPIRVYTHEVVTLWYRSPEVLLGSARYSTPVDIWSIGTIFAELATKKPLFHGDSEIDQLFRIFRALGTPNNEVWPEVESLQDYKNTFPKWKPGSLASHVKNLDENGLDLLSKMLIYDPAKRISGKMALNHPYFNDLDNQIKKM

pIC50: −log10 of the molar value. Activity calls are given as the source filed them. The calls are words filed in the database; no cut-off is given here.

Serine/threonine-protein kinase PLK1, sequence (P53350 whole entry): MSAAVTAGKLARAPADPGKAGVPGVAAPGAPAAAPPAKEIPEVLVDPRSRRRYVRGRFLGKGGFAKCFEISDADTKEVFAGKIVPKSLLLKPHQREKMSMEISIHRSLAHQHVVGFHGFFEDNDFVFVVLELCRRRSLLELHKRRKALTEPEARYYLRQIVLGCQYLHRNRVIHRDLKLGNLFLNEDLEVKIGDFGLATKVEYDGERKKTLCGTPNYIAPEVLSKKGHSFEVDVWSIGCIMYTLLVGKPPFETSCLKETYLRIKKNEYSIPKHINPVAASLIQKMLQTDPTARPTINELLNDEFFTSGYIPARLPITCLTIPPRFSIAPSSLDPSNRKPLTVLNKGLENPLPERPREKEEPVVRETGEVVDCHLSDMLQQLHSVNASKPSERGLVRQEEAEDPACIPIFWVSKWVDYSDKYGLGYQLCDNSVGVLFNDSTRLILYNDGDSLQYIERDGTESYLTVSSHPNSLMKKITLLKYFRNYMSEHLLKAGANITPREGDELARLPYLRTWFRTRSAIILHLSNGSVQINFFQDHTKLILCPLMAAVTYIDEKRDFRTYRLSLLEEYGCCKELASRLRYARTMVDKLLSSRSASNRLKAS

The pIC50 is the IC50 on a negative log10 scale, so that one unit is a factor of ten. Take `CS(=O)(=O)N1CCC2(CC1)NCC(=O)N2`: the pIC50 in assay [1] is 4.49.
For `O=C1NC2(CCN(S(=O)(=O)c3ccccc3)CC2)N=C1c1ccccc1`, in [1], the pIC50 was 5.09.
As to `O=C1NC2(CCN(S(=O)(=O)c3ccccc3)CC2)N=C1c1ccc(Cl)cc1`, in assay [1], the pIC50 is 5.22.
Regarding `CCOC(=O)c1ccc(S(=O)(=O)N2CCC3(CC2)N=C(c2ccc(Br)cc2)C(=O)N3)cc1`, in assay [1], the pIC50 is 4.84.
Turning to `Cc1cc(C)c(S(=O)(=O)N2CCC3(CC2)N=C(c2ccc(Br)cc2)C(=O)N3)c(C)c1`, the pIC50 in assay [1] was 5.01.
The same measure, in the same setting: in the case of `O=C1NC2(CCN(S(=O)(=O)c3ccccc3)CC2)N=C1c1ccc(Br)cc1` it was 5.03.
Take `O=C1NC2(CCN(C(=O)c3ccccc3)CC2)N=C1c1ccc(Br)cc1`: in assay [1], the pIC50 is 5.04.
`O=C1NC2(CCN(S(=O)(=O)c3ccccc3)CC2)N=C1c1ccc(F)cc1`: the pIC50 in [1] was 5.35.
With `O=C1NC2(CCN(S(=O)(=O)c3cccs3)CC2)N=C1c1ccc(Br)cc1`, in assay [1], the pIC50 is 5.25.
In the case of `Cc1ccc(C2=NC3(CCN(S(C)(=O)=O)CC3)NC2=O)cc1`, in assay [1], the pIC50 is 5.31.
In the case of `CC(C)(C)c1ccc(C2=NC3(CCN(S(C)(=O)=O)CC3)NC2=O)cc1`, in assay [1], the pIC50 was 5.06.
For the molecule `CS(=O)(=O)N1CCC2(CC1)N=C(c1ccc(Br)cc1)C(=O)N2`, in the assay on A549 [2], the outcome was Active. The inhibition result with A549 [3] was “Dose-Dependent Effect”. The pIC50 is 4.74 in the assay on MDA-MB-231; 4.69 in assay [4]; 5.62 in assay [1]; 4.77 in assay [5]; 4.67 at Aurora kinase A; 4.54 in assay [6]. The pIC50 with A549 [7] is 4.64; in assay [8] it was 4.53.
On to `O=C1NC2(CCN(S(=O)(=O)Cc3ccccc3)CC2)N=C1c1ccc(Br)cc1`, for which the pIC50 in assay [1] is 5.17.
As for `Cc1ccc(S(=O)(=O)N2CCC3(CC2)N=C(c2ccc(Br)cc2)C(=O)N3)cc1C`, in assay [1], the pIC50 is 4.91.
Turning to `CC(C)(C)c1ccc(S(=O)(=O)N2CCC3(CC2)N=C(c2ccc(Br)cc2)C(=O)N3)cc1`, in assay [1], the pIC50 is 5.30.
Same read-out and setting: in the case of `O=C1CNC2(CCNCC2)N1` it was 4.49; in that of `Cc1ccc(C2=NC3(CCN(S(C)(=O)=O)CC3)NC2=O)cc1C`, 5.49.
For the molecule `CN1CCC2(CC1)NCC(=O)N2`, the pIC50 in assay [1] was 4.24.

Source of the values: ChEMBL document CHEMBL5257104, “Identification of a novel spirocyclic Nek2 inhibitor using high throughput virtual screening” (Bioorg Med Chem Lett, 2023).
